Source: ChEMBL document CHEMBL1138835, “Inhibitors of multiple mutants of Plasmodium falciparum dihydrofolate reductase and their antimalarial activities” (J Med Chem, 2004)

Key:
[1] = molecular target: Bifunctional dihydrofolate reductase-thymidylate synthase (Plasmodium falciparum K1, UniProt P13922, C59R/I164L/S108N); experiment: Binding affinity towards mutant dihydrofolate reductase (C59R+S108N+I164L DHFR) of Plasmodium falciparum
[2] = molecular target: Bifunctional dihydrofolate reductase-thymidylate synthase (Plasmodium falciparum K1, UniProt P13922, C59R/N51I/S108N); experiment: Binding affinity towards mutant dihydrofolate reductase (N51I+C59R+S108N DHFR) of Plasmodium falciparum
Chain of Bifunctional dihydrofolate reductase-thymidylate synthase (Plasmodium falciparum K1, UniProt P13922, C59R/N51I/S108N) (P13922 whole entry, looked up, stated change not applied): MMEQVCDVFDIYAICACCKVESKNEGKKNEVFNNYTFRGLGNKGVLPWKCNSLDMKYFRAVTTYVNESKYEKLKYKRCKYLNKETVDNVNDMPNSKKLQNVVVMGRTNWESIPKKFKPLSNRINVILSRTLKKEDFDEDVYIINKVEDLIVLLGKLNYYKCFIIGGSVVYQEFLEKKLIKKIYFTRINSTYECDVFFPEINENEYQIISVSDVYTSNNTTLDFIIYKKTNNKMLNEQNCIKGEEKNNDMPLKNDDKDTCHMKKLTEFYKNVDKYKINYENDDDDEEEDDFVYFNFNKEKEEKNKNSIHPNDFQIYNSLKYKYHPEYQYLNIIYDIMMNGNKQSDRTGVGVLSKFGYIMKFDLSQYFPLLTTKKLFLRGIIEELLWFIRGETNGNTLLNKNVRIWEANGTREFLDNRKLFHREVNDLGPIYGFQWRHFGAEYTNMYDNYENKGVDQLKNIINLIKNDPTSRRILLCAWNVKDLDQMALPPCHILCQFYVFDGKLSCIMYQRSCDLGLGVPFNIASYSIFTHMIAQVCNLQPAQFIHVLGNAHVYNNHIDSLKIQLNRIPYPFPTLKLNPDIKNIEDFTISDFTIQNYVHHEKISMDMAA

[3] = molecular target: Bifunctional dihydrofolate reductase-thymidylate synthase (Plasmodium falciparum K1, UniProt P13922); experiment: Binding affinity towards wild-type dihydrofolate reductase of Plasmodium falciparum.
Chain of Bifunctional dihydrofolate reductase-thymidylate synthase (Plasmodium falciparum K1, UniProt P13922) (P13922 whole entry): as the sequence (P13922 whole entry, looked up, stated change not applied) above

[4] = tested on: Bifunctional dihydrofolate reductase-thymidylate synthase (Plasmodium falciparum K1), P13922 [UNDEFINED MUTATION]; experiment: Ratio of binding affinity for mutant (C59R+S108N+I164L) to that of wild type dihydrofolate reductase
Chain of Bifunctional dihydrofolate reductase-thymidylate synthase (Plasmodium falciparum K1), P13922 [UNDEFINED MUTATION] (P13922 whole entry, looked up, stated change not applied): as above
Summary of the method: (§1)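 Each ratio is Ki for the mutant PfDHFR divided by Ki for wild-type PfDHFR. The recombinant enzymes were expressed in E. coli BL21(DE3)pLysS and purified on methotrexate-Sepharose. Ki was derived assuming inhibitors compete with substrate binding.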

[5] = molecular target: Bifunctional dihydrofolate reductase-thymidylate synthase (Plasmodium falciparum K1) (UniProt P13922); experiment: Ratio of binding affinity for mutant (N51I+C59R+S108N) to that of wild type dihydrofolate reductase; summary of the method: as §1
Chain of Bifunctional dihydrofolate reductase-thymidylate synthase (Plasmodium falciparum K1) (P13922 whole entry, looked up): as the sequence (P13922 whole entry, looked up, stated change not applied) above

[6] = tested on: Bifunctional dihydrofolate reductase-thymidylate synthase (Plasmodium falciparum K1), P13922 [UNDEFINED MUTATION]; experiment: Ratio of binding affinity for mutant (N51I+C59R+S108N+I164L) to that of wild type dihydrofolate reductase; summary of the method: as §1
[7] = molecular target: Bifunctional dihydrofolate reductase-thymidylate synthase (Plasmodium falciparum K1, UniProt P13922, C59R/I164L/N51I/S108N); experiment: Binding affinity towards mutant dihydrofolate reductase (N51I+C59R+S108N+I164L DHFR) of Plasmodium falciparum
Chain of Bifunctional dihydrofolate reductase-thymidylate synthase (Plasmodium falciparum K1, UniProt P13922, C59R/I164L/N51I/S108N) (P13922 whole entry, looked up, stated change not applied): as above

BC [8] = experiment: Relative antiplasmodial activity to cytotoxicity in Plasmodium falciparum Csl-2 infected BC cells; format: functional
KB [9] = experiment: Relative antiplasmodial activity to cytotoxicity in Plasmodium falciparum Csl-2 infected KB cells; format: functional
Vero [10] = experiment: Relative antiplasmodial activity to cytotoxicity in Plasmodium falciparum Csl-2 infected Vero cells; format: functional
BC [11] = experiment: Relative antiplasmodial activity to cytotoxicity in Plasmodium falciparum TM4/8.2 infected BC cells; format: functional
KB [12] = experiment: Relative antiplasmodial activity to cytotoxicity in Plasmodium falciparum TM4/8.2 infected KB cells; format: functional
KB [13] = experiment: Relative antiplasmodial activity to cytotoxicity in Plasmodium falciparum V1/S infected KB cells; format: functional
Vero [14] = experiment: Relative antiplasmodial activity to cytotoxicity in Plasmodium falciparum V1/S infected Vero cells; format: functional
Vero [15] = experiment: Relative antiplasmodial activity to cytotoxicity in Plasmodium falciparum TM4/8.2 infected Vero cells; format: functional
[16] = molecular target: Bifunctional dihydrofolate reductase-thymidylate synthase (Plasmodium falciparum K1, UniProt P13922, A16V/S108T); experiment: Binding affinity towards mutant dihydrofolate reductase (A16V+S108T DHFR) of Plasmodium falciparum.
Chain of Bifunctional dihydrofolate reductase-thymidylate synthase (Plasmodium falciparum K1, UniProt P13922, A16V/S108T) (P13922 whole entry, looked up, stated change not applied): as above

KB [17] = experiment: In vitro cytotoxicity against Plasmodium falciparum infected KB cell line; format: functional, cell-based; conditions: Homo sapiens
Summary of the method: (§2)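 Cytotoxicity (IC50, μM) run against three mammalian lines: Vero (African green monkey kidney fibroblasts), KB (human epidermoid carcinoma) and BC (human breast cancer). Testing followed the Skehan et al. protocol.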

Vero [18] = experiment: In vitro cytotoxicity against Plasmodium falciparum infected vero cell line.; format: functional, cell-based; conditions: Chlorocebus sabaeus; summary of the method: as §2
[19] = tested on: Bifunctional dihydrofolate reductase-thymidylate synthase (Plasmodium falciparum K1), P13922 [UNDEFINED MUTATION]; experiment: Ratio of binding affinity for mutant (A16V+S108T) to that of wild type dihydrofolate reductase; summary of the method: as §1
BC [20] = experiment: In vitro cytotoxicity against BC cell line.; conditions: Homo sapiens

Chain of Bifunctional dihydrofolate reductase-thymidylate synthase (Plasmodium falciparum K1, UniProt P13922, C59R/I164L/S108N) (P13922 whole entry, looked up, stated change not applied): as above

Row | SMILES | Ki [1] [nM] | Ki [2] [nM] | Ki [3] [nM] | Ratio [4] | Ratio [5] | Ratio [6] | Ki [7] [nM] | Safety ratio (BC [8]) | Safety ratio (KB [9]) | Safety ratio (Vero [10]) | Safety ratio (BC [11]) | Safety ratio (KB [12]) | Safety ratio (KB [13]) | Safety ratio (Vero [14]) | Safety ratio (Vero [15]) | Ki [16] [nM] | IC50 (KB [17]) [nM] | IC50 (Vero [18]) [nM] | Ratio [19] | IC50 (BC [20]) [nM]
1 | COC(=O)CCCc1nc(N)nc(N)c1-c1ccccc1 | 15 | 3.3 | 0.6 | 25 | 5.5 | 40 | 24 |  |  |  |  |  |  |  |  |  |  |  |  | 
2 | CCCCCCc1nc(N)nc(N)c1-c1ccccc1 | 0.7 | 0.4 | 0.3 |  |  |  | 1.4 | 89.3 | 37.7 | 18.3 | 4467 | 1883 | 17.7 | 8.6 | 917 |  |  |  |  | 
3 | CCc1nc(N)nc(N)c1-c1ccc2c(c1)OCO2 | 121 | 8.3 | 1.1 | 110 | 7.5 | 244 | 269 |  |  |  |  |  |  |  |  |  |  |  |  | 
4 | CCCC1(C)N=C(N)N=C(N)N1c1cccc(Cl)c1 (centres undefined) | 33.1 | 9.7 |  | 7.2 | 2.1 | 8.53 | 39.4 | 221 | 379 | >1724 | 356 | 611 | 1.1 | 454 | >2778 | 471 | 110000 | > 500000 | 102 | 64000
5 | Nc1nc(N)c(-c2ccc(Cl)cc2)c(CCCc2ccccc2)n1 | 63 | 15.1 | 0.7 | 90 | 21.6 | 243 | 170 |  |  |  |  |  |  |  |  |  |  |  |  | 
6 | NC1=NC(c2ccc(Oc3ccccc3)cc2)N(c2ccc(Cl)cc2)C(N)=N1 (centres undefined) | 145 | 29.3 |  | 363 | 73.1 | 555 | 222 | 1.8 | 1.5 | >10.4 | 71.7 | 58.3 | 1 | >7.2 | >417 | 3.8 | 7000 | > 50000 | 9.5 | 8600
7 | CC1N=C(N)N=C(N)N1c1ccc(Cl)cc1 (centres undefined) | 1580 | 134 | 4.1 | 386 | 32.7 | 592 | 2430 |  |  |  |  |  |  |  |  |  |  |  | 31 | 
8 | Cc1nc(N)nc(N)c1-c1cccc(Cl)c1 | 9.8 | 6.5 | 1.9 | 5.2 | 3.4 | 7.4 | 14 |  |  |  |  |  |  |  |  |  |  |  |  | 
9 | CCc1nc(N)nc(N)c1-c1ccc(Cl)c(Cl)c1 [ETOPRINE] | 41 | 3.1 | 1 | 41 | 3.1 | 53 | 53 |  |  |  |  |  |  |  |  |  |  |  |  | 
10 | COc1ccc(CCCc2nc(N)nc(N)c2-c2cccc(Cl)c2)cc1 | 2.9 | 1.3 | 2.2 | 1.3 | 0.6 | 0.9 | 2 | 1.1 | 5.6 | 1.1 | 7.3 | 36.6 | 3.2 | 0.6 | 7.3 |  |  |  |  | 3000
11 | Nc1nc(N)c(-c2cccc(Cl)c2)c(CCOCCCOc2ccccc2)n1 | 1.3 | 0.7 | 0.4 | 3.2 | 1.7 | 4.2 | 1.7 | 1.7 | 2.2 | 5.2 | 14 | 18.3 | 1.4 | 3.3 | 42.9 |  | 6400 |  |  | 4900
12 | CCc1nc(N)nc(N)c1-c1ccc(C)cc1 | 88 | 6.9 | 0.4 | 220 | 17.2 | 710 | 284 |  |  |  |  |  |  |  |  |  |  |  |  | 
13 | NC1=NC(c2ccc(Oc3ccccc3)cc2)N(c2cccc(Cl)c2)C(N)=N1 (centres undefined) | 0.3 | 0.9 |  | 0.5 | 1.2 | 1.9 | 1.3 | 1.6 | 1.2 | >15.2 | 8.3 | 6.2 | 1.2 | >15.2 | >76.9 | 2.7 | 4000 | > 50000 | 3.9 | 5300
14 | Nc1nc(N)c(-c2ccccc2)c(CCCc2ccccc2)n1 | 1.9 | 1.1 | 0.5 | 3.8 | 2.2 | 9.4 | 4.7 | 92.6 | 55.6 | >18.5 | 1191 | 714 | 17.4 | >5.8 | >238 |  | 150000 |  |  | 250000
15 | COC(=O)CCCc1nc(N)nc(N)c1-c1ccc(Cl)cc1 | 145 | 29.3 | 0.3 | 483 | 97.7 | 1200 | 360 |  |  |  |  |  |  |  |  |  |  |  |  | 
16 | COC(=O)CCCc1nc(N)nc(N)c1-c1cccc(Cl)c1 | 1.8 | 0.77 | 0.5 | 3.6 | 1.5 | 5.4 | 2.7 |  |  |  |  |  |  |  |  |  |  |  |  | 
17 | NC1=NC(c2cccc(Oc3ccc(Cl)cc3)c2)N(c2ccc(Cl)cc2)C(N)=N1 (centres undefined) | 151 | 85.5 |  | 108 | 61.1 | 86.4 | 121 | 1.8 | 1 | 7.8 | 2.5 | 1.4 | 1.1 | 8.2 | 11.1 | 7.5 | 4000 | 31000 | 5.4 | 7000
18 | NC1=NC(c2cccc(Oc3ccccc3)c2)N(c2cccc(Cl)c2)C(N)=N1 (centres undefined) | 3 | 2.5 |  | 2.7 | 2.3 | 5.3 | 5.8 | 2.5 | 1.2 | >14.7 | 3.8 | 1.8 | 1.1 | >13.9 | >22.7 | 2.5 | 4000 | > 50000 | 2.3 | 8400
19 | NC1=NC(c2cccc(Oc3cccc(C(F)(F)F)c3)c2)N(c2cccc(Cl)c2)C(N)=N1 (centres undefined) | 0.6 | 2 |  | 0.2 | 0.7 | 1.8 | 4.8 | 1.9 | 1.8 | 8.8 | 2 | 1.9 | 1.9 | 9.4 | 9.4 | 6.5 | 6000 | 30000 | 2.4 | 6400
20 | CCCCCCC1(C)N=C(N)N=C(N)N1c1cccc(Cl)c1 (centres undefined) | 12.1 | 5.5 |  | 5 | 2.3 | 6.58 | 15.9 | 4.5 | 8.2 | 469 | 36.7 | 66.7 | 1.3 | 71.9 | 3833 | 101 | 4000 | 230000 | 41.9 | 2200
